Drawing on ChEMBL document CHEMBL5390295, “Isolinderalactone Ameliorates the Pathology of Alzheimer's Disease by Inhibiting the JNK Signaling Pathway” (2023), this text covers Activity for one compound.

For assay [1], the system named is PC-12. Kind of assay: Neuroprotective activity against Abeta1-42 induced rat PC12 cells assessed as increase in cell viability at 10 uM preincubated for 3 hrs followed by Abeta1-42 induction and measured after 24 hrs in the presence of SP600125 by MTT assay. The format is functional, cell-based. The conditions noted are these: time 27.0 hrs. In outline: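 PC12 cells were seeded at 5×10^3/well and pretreated 3 h with test compound (range or 10 μM), with or without SP600125 1.25 μM for 0.5 h beforehand. Cells were then exposed to 10 μM Aβ1–42 oligomers for 24 h. MTT 0.5 mg/mL was added for 3–4 h, formazan dissolved in DMSO, and absorbance read at 570 nm. Viability is given as % of control.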
On the technique in general: Tetrazolium assays rely on reduction of a dye to a coloured formazan, in cell work by metabolically active cells.

Assay [2] has as its system Mus musculus. As to the kind of experiment: Anti-alzheimer activity in hippocampus of APP/PS1 dE9 double transgenic mouse model assessed as increase in the level of Bcl-2 at 10 mg/kg, ip administered once daily for 30 consecutive days by Western blot analysis. Type of assay: functional, organism-based. The following applies: time 30.0 day. In outline:
(§1)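 Hippocampal homogenates from dosed APP/PS1 mice were extracted in RIPA and protein measured by BCA. Samples were run by SDS electrophoresis, transferred to 0.22 μm PVDF for 90 min, blocked with 5% BSA in TBST for 2 h at RT, and probed with primaries 1:1000 overnight at 4 °C. HRP secondary was applied for 2 h at RT.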
Background: A western blot detects proteins with antibodies after separation by electrophoresis.

Assay [3] concerns Mus musculus. Kind of assay: Anti-alzheimer activity in hippocampus of APP/PS1 dE9 double transgenic mouse model assessed as decrease in the level of Bax at 10 mg/kg, ip administered once daily for 30 consecutive days by Western blot analysis. The format is functional, organism-based. The conditions noted are these: time 30.0 day. In outline: as §1
For assay [4], the system named is Mus musculus. As to the kind of experiment: Anti-alzheimer activity against mouse model APP/PS1 dE9 double transgenic mouse model assessed as improvement in average movement speed at 1 to 10 mg/kg, ip administered once daily for 30 consecutive days measured on day 1 by novel object recognition test. The format is functional, organism-based. The conditions noted are these: dose 1-10 mg/kg, time 31.0 day.

Each structure is given as a SMILES string. Calls of active or inactive are those of the source. The rule behind the calls is not given here.

On to `C=C[C@@]1(C)Cc2occ(C)c2[C@@H]2OC(=O)C(=C)[C@@H]21` [ISOLINDERALACTONE], for which, in assay [1], the outcome was inactive. Moreover, the outcome in assay [2], in assay [3] and in assay [4] was Active.
